Assay results gathered from unrelated publications.
HTR2B: 5-hydroxytryptamine receptor 2B (HTR2B, Homo sapiens, UniProt P41595)
HTR2C: 5-hydroxytryptamine receptor 2C (HTR2C, Homo sapiens, UniProt P28335)

Structure (SMILES) | target | observed | mode | technique | tested at | quantity | value
COc1cc2c3c(c1OC)-c1c(OC)ccc(Br)c1CC3N(C)CC2 (centres unmarked) | HTR2B | ligand displacement |  | radioligand | 10 µM | inhibition | 88%
CC(C)CC(=O)OC[C@H]1O[C@@](C#N)(c2ccc3c(N)ncnn23)[C@H](O)[C@@H]1O | HTR2C | cell-free assay |  |  | 20 µM | inhibition | 10%
Nc1ncnc2c1ncn2[C@@H]1O[C@H](C[C@@H](N)CC[C@H](N)C(=O)O)[C@@H](O)[C@H]1O | mRNA cap guanine-N(7) methyltransferase (RNMT, Homo sapiens, UniProt O43148) | enzyme activity | inhibitor |  | 50 µM | inhibition | 85.3%
CN1CCC[C@H]1c1cccnc1 | Neuronal acetylcholine receptor; alpha3/beta4 (Rattus norvegicus, UniProt P04757+P12392) | ligand displacement |  | radioligand | 50 µM | inhibition | 65.5%
COc1cc2c3c(c1OC)-c1c(OC)ccc(O)c1CC3N(C)CC2 (centres unmarked) | HTR2B | ligand displacement |  | radioligand | 10 µM | inhibition | 86%
COc1cc(C(F)(F)F)c(OC)cc1C1CCCNC1 (centres unmarked) | HTR2C | G protein activation | agonist | BRET |  | Emax | 85%
c1cncc([C@@H]2CCCN2)c1 | HTR2C | ligand displacement |  |  | 50 µM | inhibition | -12.7%
[2H]c1c([2H])c([C@]2([2H])CCCN2C(=O)C(C)(C)Oc2ccc3cn[nH]c3c2)c([2H])c([2H])c1C([2H])([2H])[2H] | BMP-2-inducible protein kinase (BMP2K, Homo sapiens, UniProt Q9NSY1) | binding |  | competition with immobilised ligand | 1 µM | remaining binding | 77%
